Data: paper PMC2764840 (Nature immunology, 2009)

Assays:
[1] = system: AND TCRtg CD4^+ peripheral T cells; assay: Co-agonist assay; format: cell-based, mouse; conditions: I-E^k-Ig dimers
Summary of the method: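 I-E^k-Ig dimers co-loaded with MCC and test or Hb control peptide at ratios of 1:10 to 1:1,000 (pH 5.0 citrate–PO₄, 37°C, 72 h), coated at 1 µg/well in triplicate. One to 2 × 10⁶ purified splenic AND CD4⁺ T cells (H-2^b) were added per well and cultured three days. ³H-TdR was pulsed for the final 18–24 h. Values are mean ± s.d. of triplicates.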

[2] = system: AND TCRtg CD4^+ T cells in B6.K.Rag1^−/− mice; assay: Homeostatic proliferation assay; format: in vivo, mouse; conditions: 0.5 mg i.p. on days -1 and +1; CFSE, flow cytometry
Summary of the method: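 Splenic AND CD4⁺ T cells were labeled with 5 µM CFSE, and 10⁶ cells/mouse were given retro-orbitally on day 0 to B6.K.Rag1⁻/⁻ recipients. Recipients received peptide i.p. (0.5 mg; also 0.1 mg) or Hb₆₄₋₇₆ control on days −1 and +1. After four days, inguinal and axillary nodes were pooled and CD4, Vα11 and CFSE analyzed by flow cytometry; totals counted. n = 8 mice/group over five experiments; Mann-Whitney.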

[3] = system: AND TCRtg DP thymocytes (AND.Rag1^−/−H-2^d); assay: CD69 upregulation assay, AND thymocytes; format: cell-based, mouse; conditions: I-E^k-Ig dimers + anti-CD28, overnight
Summary of the method: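 Plates coated overnight at 4°C in PBS with 1 µg/well self-peptide-loaded I-E^k-Ig dimer (S2-cell-expressed, Protein A-purified; loaded 72 h at 37°C in 0.2 M citrate–PO₄ pH 5.0, then neutralized with 1 M pH 9.0) plus 10 µg/well anti-CD28. Thymocytes (1 × 10⁶/well) cultured overnight at 37°C in IMDM/10% FCS/2-ME; CD69 by flow cytometry. Two independent experiments.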

AND TCRtg DP thymocytes = assay: Thymic reaggregate culture, positive selection of AND; format: cell-based, mouse; conditions: ANV41.2 I-E^k cells, 96 hours
Summary of the method: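 DP thymocytes from newborn (3–14 d) AND.Rag1⁻/⁻H-2^d mice, CD8-bead purified (1 × 10⁶), were pelleted with 5 × 10⁵ untreated ANV41.2 I-E^k cells as standing drops on transwells. Peptide was added to the lower well in I-20 plus medium (Hb control 30 µM). Cultures ran 96 h at 37°C, then CD4/CD8 flow for %CD4SP. Mean ± s.e.m. of 5 experiments; Mann-Whitney.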

GKKVITAFNEGLK [Hb]
stimulation of AND T cells (in words) ([1]; MCC:peptide 1:20): stimulatory
stimulation of AND T cells (in words) ([1]; MCC:peptide 1:1,000): non-stimulatory
homeostatic proliferation of AND TCRtg T cells (in words) [2]: proliferation of the AND TCRtg T cells
CD69 upregulation (in words) [3]: did not upregulate CD69
positive selection of AND CD4SP cells (in words) (AND TCRtg DP thymocytes): did not positively select AND TCRtg T cells in thymic reaggregate culture
